Tests used:
[1] = target: Breakpoint cluster region protein/Tyrosine-protein kinase ABL1 (Homo sapiens, UniProt P00519+P11274); assay: Antiproliferative activity against human K562 cell line expressing Bcr-Abl
Method in brief: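 Cell growth inhibition measured by counting cells with an automatic cell counter in sensitive HL60, MDR HL60R and Bcr-Abl-expressing K562 cells. IC50 is the concentration inhibiting 50% of cell growth.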

[2] = Antiproliferative activity against MDR human HL60R cell line

Chain of Breakpoint cluster region protein/Tyrosine-protein kinase ABL1 (P00519 whole entry): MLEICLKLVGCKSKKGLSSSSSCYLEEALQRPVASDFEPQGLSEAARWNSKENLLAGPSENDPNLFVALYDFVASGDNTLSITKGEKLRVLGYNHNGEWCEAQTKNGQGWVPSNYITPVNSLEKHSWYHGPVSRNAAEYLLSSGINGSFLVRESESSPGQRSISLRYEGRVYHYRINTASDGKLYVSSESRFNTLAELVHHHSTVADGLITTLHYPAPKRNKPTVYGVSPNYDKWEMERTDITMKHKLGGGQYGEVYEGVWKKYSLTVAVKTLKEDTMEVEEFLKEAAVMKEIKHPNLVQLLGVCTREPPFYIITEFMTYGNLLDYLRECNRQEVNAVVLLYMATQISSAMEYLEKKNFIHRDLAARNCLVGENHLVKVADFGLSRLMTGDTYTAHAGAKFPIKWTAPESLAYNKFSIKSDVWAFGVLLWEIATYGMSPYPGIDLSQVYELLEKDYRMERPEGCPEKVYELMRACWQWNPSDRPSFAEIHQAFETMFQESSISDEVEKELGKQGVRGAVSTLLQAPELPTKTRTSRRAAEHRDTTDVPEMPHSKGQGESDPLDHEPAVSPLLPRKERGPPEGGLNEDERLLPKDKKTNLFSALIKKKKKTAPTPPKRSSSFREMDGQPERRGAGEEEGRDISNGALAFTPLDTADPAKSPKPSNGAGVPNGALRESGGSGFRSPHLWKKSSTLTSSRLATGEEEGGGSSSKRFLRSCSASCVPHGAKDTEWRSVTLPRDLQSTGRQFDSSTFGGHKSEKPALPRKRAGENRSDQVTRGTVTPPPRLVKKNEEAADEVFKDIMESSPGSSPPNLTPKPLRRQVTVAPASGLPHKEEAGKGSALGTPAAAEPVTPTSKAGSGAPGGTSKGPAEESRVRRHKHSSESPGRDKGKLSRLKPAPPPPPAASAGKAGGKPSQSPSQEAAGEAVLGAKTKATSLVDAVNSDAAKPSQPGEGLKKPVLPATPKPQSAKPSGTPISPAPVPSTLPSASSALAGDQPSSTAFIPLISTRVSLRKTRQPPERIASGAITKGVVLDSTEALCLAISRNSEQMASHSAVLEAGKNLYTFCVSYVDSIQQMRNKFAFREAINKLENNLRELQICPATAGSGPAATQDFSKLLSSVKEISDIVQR
Chain of Breakpoint cluster region protein/Tyrosine-protein kinase ABL1 (P11274 whole entry): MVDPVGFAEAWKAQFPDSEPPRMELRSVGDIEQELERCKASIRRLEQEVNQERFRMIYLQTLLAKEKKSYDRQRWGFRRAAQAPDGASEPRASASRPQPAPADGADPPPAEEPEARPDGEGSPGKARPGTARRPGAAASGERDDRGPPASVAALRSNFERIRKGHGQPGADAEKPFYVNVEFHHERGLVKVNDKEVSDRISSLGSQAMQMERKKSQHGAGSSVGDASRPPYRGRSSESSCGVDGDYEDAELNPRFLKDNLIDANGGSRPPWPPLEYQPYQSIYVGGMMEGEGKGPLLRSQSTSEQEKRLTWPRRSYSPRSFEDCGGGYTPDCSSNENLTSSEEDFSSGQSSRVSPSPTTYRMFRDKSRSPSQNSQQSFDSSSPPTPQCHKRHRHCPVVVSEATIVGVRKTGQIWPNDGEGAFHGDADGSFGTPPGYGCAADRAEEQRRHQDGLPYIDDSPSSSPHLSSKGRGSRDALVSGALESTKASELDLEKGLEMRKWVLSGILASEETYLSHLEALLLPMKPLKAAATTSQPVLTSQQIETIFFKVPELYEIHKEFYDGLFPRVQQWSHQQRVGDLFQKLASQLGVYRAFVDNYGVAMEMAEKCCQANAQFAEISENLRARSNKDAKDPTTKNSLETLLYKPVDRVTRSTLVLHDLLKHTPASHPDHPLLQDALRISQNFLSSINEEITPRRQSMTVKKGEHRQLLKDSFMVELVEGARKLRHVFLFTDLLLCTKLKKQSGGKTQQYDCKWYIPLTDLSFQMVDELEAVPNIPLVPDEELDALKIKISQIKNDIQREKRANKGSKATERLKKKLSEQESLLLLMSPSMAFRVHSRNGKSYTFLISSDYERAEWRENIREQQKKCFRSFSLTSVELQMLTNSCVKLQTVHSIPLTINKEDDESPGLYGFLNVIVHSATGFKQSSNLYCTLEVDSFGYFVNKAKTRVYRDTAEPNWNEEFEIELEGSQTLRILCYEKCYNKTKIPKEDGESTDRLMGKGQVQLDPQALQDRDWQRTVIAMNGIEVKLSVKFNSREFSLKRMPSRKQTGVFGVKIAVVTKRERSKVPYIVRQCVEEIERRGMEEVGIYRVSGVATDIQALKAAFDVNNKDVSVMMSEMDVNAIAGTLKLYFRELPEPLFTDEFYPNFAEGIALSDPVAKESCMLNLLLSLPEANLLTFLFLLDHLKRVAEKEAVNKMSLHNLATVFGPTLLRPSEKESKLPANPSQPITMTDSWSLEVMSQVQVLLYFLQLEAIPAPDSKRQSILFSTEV

Structure (SMILES)	IC50 [1] [µM]	IC50 [2] [µM]
COc1ccc(/C=C/c2cc(OC)cc(OC)c2)cc1	10	
COc1cc(/C=C/c2cc(C(C)(C)C)c(O)c(C(C)(C)C)c2)cc(OC)c1 [2,6-di-tert-butyl-4-[(E)-2-(3,5-dimethoxy-phenyl)-vinyl]-phenol]	> 100	
COc1cc(OC)cc(-c2ccc3cc(OC)ccc3c2)c1 [2-(3,5-Dimethoxy-phenyl)-6-methoxy-naphthalene]	> 100	> 100
COc1cc(/C=C/c2ccccc2O)cc(OC)c1 [2-[(E)-2-(3,5-dimethoxy-phenyl)-vinyl]-phenol]	24	68
COc1cc(/C=C/c2cccc(OC)c2O)cc(OC)c1 [2-[(E)-2-(3,5-dimethoxyphenyl)vinyl]-6-methoxyphenol]	8	
COc1cc(OC)cc(-c2ccccc2-c2ccc(O)cc2)c1 [3'',5''-dimethoxy-[1,1';2',1'']-terphenyl-4-ol]	14	28
COc1cc(OC)cc(-c2cccc(-c3ccc(O)cc3)c2)c1 [3'',5''-dimethoxy-[1,1';3',1'']-terphenyl-4-ol]	14	20
COc1cc(OC)cc(-c2ccc(-c3ccc(O)cc3)cc2)c1 [3'',5''-dimethoxy-[1,1';4,1'']-terphenyl-4-ol]	35	23
COc1cc(/C=C/c2cccc(O)c2)cc(OC)c1 [3-[(E)-2-(3,5-Dimethoxy-phenyl)-vinyl]-phenol]	26	> 100
COc1ccc(-c2ccccc2-c2cc(OC)cc(OC)c2)cc1 [4,3'',5''-trimethoxy-[1,1';2',1'']-terphenyl]	6	
COc1ccc(-c2cccc(-c3cc(OC)cc(OC)c3)c2)cc1 [4,3'',5''-trimethoxy-[1,1';3',1'']-terphenyl]	10	80
COc1ccc(-c2ccc(-c3cc(OC)cc(OC)c3)cc2)cc1 [4,3'',5''-trimethoxy-[1,1';4',1'']-terphenyl]	> 100	> 100
COc1cc(/C=C/c2ccc(O)cc2)cc(OC)c1 [4-[2-(3,5-Dimethoxy-phenyl)-vinyl]-phenol]	10	42
COc1cc(/C=C/c2cc(OC)c(O)c(OC)c2)cc(OC)c1 [4-[(E)-2-(3,5-dimethoxy-phenyl)-vinyl]-2,6-dimethoxy-phenol]	23	> 100
COc1cc(/C=C/c2cc(Cl)ccc2O)cc(OC)c1 [4-chloro-2-[(E)-2-(3,5-dimethoxy-phenyl)-vinyl]-phenol]	16	
Oc1cc(O)cc(-c2ccc3cc(O)ccc3c2)c1 [5-(6-hydroxy-naphtalen-2-yl)-benzene-1,3-diol]	20	
Oc1ccc(/C=C/c2cc(O)cc(O)c2)cc1 [5-[(E)-2-(4-hydroxyphenyl)ethenyl]benzene-1,3-diol]	28	60
COc1cc(OC)cc(-c2ccc3cc(O)ccc3c2)c1 [6-(3,5-dimethoxy-phenyl)-naphthalen-2-ol]	42	16
Oc1ccc(-c2ccccc2-c2cc(O)cc(O)c2)cc1 [[1,1';2',1'']-terphenyl-4,3'',5''-triol]	8	12
Oc1ccc(-c2cccc(-c3cc(O)cc(O)c3)c2)cc1 [[1,1';3',1'']-terphenyl-4,3'',5''-triol]	20	58
Oc1ccc(-c2ccc(-c3cc(O)cc(O)c3)cc2)cc1 [[1,1';4',1'']-terphenyl-4,3'',5''-triol]	20	23
